Screening results as filed in PubChem BioAssay.
This is a sample that favours compounds with a hit; in the whole collection about 1.3% have one here.
ASAP1 GAP inh = blocks human ASAP1-stimulated Arf1 GTP hydrolysis; GDP FP detection; inhibition, % at 16.5 µM; 360,000 compounds, 0.19% hits; AID 624377; in the data active = inhibition above about 25%;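 note: 0% = vehicle with enzyme and substrate and 100% = no enzyme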
CASP6 VEID inh = blocks human caspase-6 cleavage activity; inhibition, % at 12.5 µM; purified caspase-6, Z-VEID-R110 cleavage fluorescence; 350,000 compounds, 0.53% hits; P55212; AID 686996;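 active = mean inhibition across replicates at least about 35%, with every replicate also reaching that limit, limit read from the data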;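 note: 0% = median of neutral control wells and 100% = no fluorescence left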
Target sequence (P55212 24-179 limits assumed): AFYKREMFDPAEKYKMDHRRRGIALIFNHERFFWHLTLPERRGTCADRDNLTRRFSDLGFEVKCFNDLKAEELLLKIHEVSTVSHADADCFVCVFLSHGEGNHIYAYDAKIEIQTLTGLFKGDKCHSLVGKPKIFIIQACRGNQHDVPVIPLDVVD
Target sequence (P55212 194-293 limits assumed): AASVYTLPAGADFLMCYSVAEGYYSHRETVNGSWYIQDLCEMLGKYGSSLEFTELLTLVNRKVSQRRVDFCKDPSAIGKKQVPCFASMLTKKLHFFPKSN
TDP2 inh = blocks human TDP2 phosphodiesterase activity; O95551; recombinant TDP2, T5PNP hydrolysis, p-nitrophenol absorbance 415 nm; inhibition, % at 12.8 µM; 370,000 compounds, 0.34% hits; AID 720702;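 active = inhibition above the mean of all tested compounds plus 3 SD, set per campaign, cut at about 25% in these data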;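 note: 0% = DMSO with enzyme and 100% = buffer with substrate but no TDP2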
Target sequence (O95551 whole entry, looked up): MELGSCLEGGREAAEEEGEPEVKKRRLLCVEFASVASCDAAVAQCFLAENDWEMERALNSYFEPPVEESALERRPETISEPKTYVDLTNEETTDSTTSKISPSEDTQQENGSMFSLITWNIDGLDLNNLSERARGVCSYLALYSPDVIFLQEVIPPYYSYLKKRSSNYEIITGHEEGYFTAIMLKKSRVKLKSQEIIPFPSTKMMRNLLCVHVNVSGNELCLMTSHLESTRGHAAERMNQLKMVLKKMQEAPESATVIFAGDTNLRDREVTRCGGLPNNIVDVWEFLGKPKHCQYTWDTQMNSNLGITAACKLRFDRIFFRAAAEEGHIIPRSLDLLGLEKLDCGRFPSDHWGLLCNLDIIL
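Incubation: 2 h at 37 °C; Test system: recombinant human TDP2; Quantity: enzyme 120 nM; Read-out basis: percent inhibition; Medium: 50 mM Tris-HCl pH 7.5 with Mg2+, KCl, DTT, BSA; Repeats: single replicate; Compound: 12.8 µM single point, 1% DMSO; Signal: epi absorbance; Reagent: 5 mM T5PNP chromogenic substrate; Benchmarks: no-enzyme high, DMSO-plus-enzyme low.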
ARFGAP1 inh = inhibitors of rat ARFGAP1; Arfgap1-stimulated ARF1 GTP hydrolysis, GDP FP detection; 360,000 compounds, 0.26% hits; AID 651572; inhibition, % at 16.5 µM; Q62848;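 active = inhibition above a per-plate limit, mean inhibition of low control wells plus 3 SD, cut at about 25% in these data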;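 note: 0% = DMSO wells with enzyme and 100% = wells lacking Arfgap1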
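System: truncated rat Arfgap1 GAP domain / Medium: HEPES-based buffer, pH 7.5 / Also added: N-terminally truncated human ARF1-GTP substrate / Incubation: enzyme reaction 120 min at 25 °C after 20 min preincubation / Measured by: FP of antibody-bound GDP Alexa 633 tracer, ex 620/em 688 nm / Replicates: singlicate, each compound tested once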
LEDGF integ inh = blocks HIV-1 LEDGF/p75-dependent DNA integration; inhibition, % at 3.7 µM; 370,000 compounds, 0.64% hits; TR-FRET IN-LEDGF/p75 DNA integration, Eu/Cy5;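 active = inhibition above the screen-wide mean plus 3 SD, cut at about 13% in these data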;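 note: signal is the Cy5 over europium emission ratio at 671 and 618 nm; 0% = plate median of compound wells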
IN multimer up = HIV-1 integrase multimerization activation, counter-screen. activation, % at 7.7 µM. 2,000 compounds, 17% hits. TR-FRET HIV-1 integrase multimerization, biochemical. AID 1053131. shares compounds with LEDGF integ inh; in the data active = activation above about 8.9%
TR-FRET interf = counter-screen for LEDGF/p75 integration inhibitors: TR-FRET optical interference. shares compounds with LEDGF integ inh. TR-FRET optical interference counterscreen, HIV-1 IN multimerization. inhibition, % at 7.7 µM. 2,000 tested, under 10 active;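 active = inhibition above the mean over all tested compounds plus 3 SD, which no compound reached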;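 note: 0% = integrase with antibodies and DMSO and 100% = antibodies without integrase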
IN-LEDGF confirm = LEDGF/p75-dependent HIV-1 integration inhibition, confirmation; shares compounds with LEDGF integ inh; TR-FRET LEDGF/p75-dependent HIV-1 integration, biochemical; 2,000 compounds, 36% hits; inhibition, % at 3.7 µM; in the data active = inhibition above about 14%
An asterisk follows results filed as active; i = inactive; x = no result given.

SMILES	ASAP1 GAP inh	CASP6 VEID inh	TDP2 inh	ARFGAP1 inh	LEDGF integ inh	IN multimer up	TR-FRET interf	IN-LEDGF confirm
CCOc1ccc(Cc2c(C)[nH]c3ccc(C(=O)O)cc3c2=S)cc1	-1.9	16.6	-0.6	-3.2	13.9*	1.3	-4.9	2.5
COc1cc(OC)c(C(=O)O/N=C(\N)c2cccc(C)c2)cc1OC	1.1	2.9	0.8	5.3	17.1*	-0.9	4.5	-0.7
COc1ccc(C2=Nn3c(nnc3-c3ccccc3Cl)SC2)cc1OC1CCOC1 (stereo unspecified)	-2.1	0.0	0.5	1.8	-2.1	x	x	x
CCCOc1ccc(N2C(=O)CC(N(Cc3ccco3)C(C)=O)C2=O)cc1 (stereo unspecified)	9.4	0.7	-9.1	-4.9	-1.5	x	x	x
Cc1nnc(N/N=C/c2cc(C)n(-c3ccc(F)cc3)c2C)n1N	6.0	33.2	62.1*	-1.9	45.0*	-1.9	9.6	-2.1
CN(C)S(=O)(=O)Nc1ccc(NS(=O)(=O)N(C)C)c(S(=O)(=O)c2ccccc2)c1	-3.7	x	-4.0	3.2	-2.2	x	x	x
Oc1ccc(NCc2cccc(OCc3ccc(F)cc3)c2)cc1	16.0	37.6*	14.4	5.3	13.9*	5.2	-26.3	26.3*
CC1C/C=C/C=C/C=C/C=C/C(O[C@@H]2O[C@H](C)[C@@H](O)[C@H](N)[C@@H]2O)CC2OC(O)(CC(O)CC3OC3/C=C/C(=O)O1)CC(O)C2C(=O)O (stereo partly specified)	-16.6	44.6*	8.8	8.4	20.9*	0.8	-4.0	35.4*
C=C(C)C(=O)Nc1cccc(C2=NOC3(C2)C[C@@H](C(N)=O)N(C(=O)/C(C)=C/C)C3)c1 (stereo partly specified)	1.7	62.5*	5.3	9.6	38.9*	56.5*	-284.7	51.5*
CC(C)CC#Cc1ccc2c(c1)O[C@H](CN(C)Cc1ccccn1)[C@@H](C)CN([C@@H](C)CO)S2(=O)=O	x	-0.4	x	x	x	x	x	x
CCNC(=O)C1CC(=O)N(c2ccc(OCC)cc2)C1 (stereo unspecified)	0.4	x	11.6	5.8	1.4	x	x	x
Cc1ccc(C2/C(=C(/O)c3ccc(Br)cc3)C(=O)C(=O)N2Cc2ccco2)o1 (stereo unspecified)	-6.3	x	4.7	8.1	14.8*	0.5	-2.5	16.1*
Nc1ccc(S(=O)(=O)NCC2CCCCO2)cc1 (stereo unspecified)	1.6	-1.3	-5.2	5.6	-1.3	x	x	x
COc1cc(NC(=O)c2ccccc2)ccc1NC(=O)Cc1ccccc1	15.1	-1.5	9.5	-6.5	-3.6	x	x	x
CC1CN=C(NC2CCCCC2C)S1 (stereo unspecified)	-2.9	x	-4.5	-12.0	0.9	x	x	x
COc1ccc(-c2cc(C#N)nc(N3CCN(C)CC3)n2)cc1	11.0	-1.6	-5.9	-7.2	1.6	x	x	x
CN(C(=O)COC(=O)c1cc([N+](=O)[O-])ccc1N1CCOCC1)C1CCCCC1	0.5	0.4	3.6	4.1	0.4	x	x	x
C[C@H]1c2cccc(O)c2C(O)=C2C(=O)C3(O)C(O)=C(C(N)=O)C(=O)[C@@H](N(C)C)[C@@H]3[C@@H](O)[C@@H]21 (stereo partly specified)	-11.0	24.4	0.9	5.0	7.5	x	x	x
CN(C)S(=O)(=O)c1ccc(C(=O)OCCCN=C2NS(=O)(=O)c3ccccc32)cc1	0.0	2.8	13.2	-10.4	0.4	x	x	x
CC(C(=O)O)N1C(=O)/C(=C/C=C/c2ccco2)SC1=S (stereo unspecified)	-8.6	x	2.8	-44.7	93.2*	47.6*	-169.2	88.2*
COc1cccc(-c2cnc3c(NC=O)cc(-c4ccccc4)cn23)c1	-19.5	0.9	0.4	-19.1	-1.5	x	x	x
COc1cc(C(=O)NC(=S)N(C)Cc2ccccc2)cc(OC)c1OC	5.4	2.2	5.5	-11.5	1.8	x	x	x
COc1cccc(C2C(C#N)=C(N)Oc3cc(N)ccc32)c1OC (stereo unspecified)	-5.8	x	10.8	-0.9	14.8*	2.6	-9.4	-9.4
CCCCN1C(=O)C(CC(=O)NCCCCc2ccccc2)CC(C(=O)N(C(C)C)C(C)C)=C1C (stereo unspecified)	3.1	3.2	-4.4	3.7	-0.5	x	x	x
NC(=O)CSCc1cccc(Br)c1	4.9	x	9.2	-5.2	32.9*	-0.1	0.5	4.8
SMILES	ASAP1 GAP inh	CASP6 VEID inh	TDP2 inh	ARFGAP1 inh	LEDGF integ inh	IN multimer up	TR-FRET interf	IN-LEDGF confirm
COc1ccc(N=C2NC(=O)/C(=C\c3ccco3)S2)cc1	-1.7	-2.8	5.8	-7.1	4.7	x	x	x
COc1ccc(/C=N/NC(=O)c2ccccc2OC)cc1COc1ccccc1[N+](=O)[O-]	6.4	0.3	-1.9	2.8	2.4	x	x	x
CC(C)(C)c1ccc(-c2nnc(SCC(=O)NCC3CCCO3)n2N)cc1 (stereo unspecified)	10.8	-2.6	-3.3	2.2	-3.0	x	x	x
CCCCc1cc(=O)oc2cc(OC3CCCCC3=O)ccc12 (stereo unspecified)	6.8	-2.6	-5.2	1.4	18.2*	0.4	-1.3	-7.0
Cc1ccc(NC(=O)C(C)OC(=O)CCNS(=O)(=O)c2ccc(C)cc2)cc1 (stereo unspecified)	0.1	-3.2	-2.3	-7.9	-1.8	x	x	x
c1csc(-c2cnc3n2CCCC3)c1	-1.9	x	-6.4	-1.2	3.6	x	x	x
Cc1cc(=O)oc(C)c1C(=O)Nc1cccc2ccccc12	12.8	x	8.8	3.0	30.2*	0.4	-2.1	-0.5
Cc1cc(N2CCN(C)CC2)nc2ccc(NC(=O)CCC(=O)NCCC3=CCCCC3)cc12	17.0	x	2.8	6.0	-0.3	x	x	x
Brc1ccc(C2=Nc3cccc4cccc(c34)N2)o1	-2.0	1.1	-7.2	3.6	42.4*	-0.8	3.9	5.0
CN(C)c1ccc(C=c2c3ccccc3n3c2cc(-c2ccc(Cl)cc2)[n+]3C)cc1	-5.3	-2.8	12.2	14.1	4.3	x	x	x
O=C1CC(c2ccco2)CC(O)=C1C=Nc1cc(Cl)ccc1O (stereo unspecified)	10.4	x	-15.1	4.4	34.3*	5.3	-18.9	15.6*
C[C@H]1CN([C@@H](C)CO)C(=O)c2cccc(NC(=O)c3ccncc3)c2O[C@@H]1CN(C)C(=O)Nc1ccc2c(c1)OCO2	x	3.2	x	x	x	x	x	x
Oc1ccc(NCc2cccc(OCc3ccccc3)c2)cc1	-2.4	4.8	8.5	-1.0	15.8*	8.9*	-44.8	40.6*
Cc1ccc(CN2CCN(C(=O)c3ccncc3)CC2)cc1	-2.0	0.1	12.7	-1.2	75.5*	0.2	-1.2	4.5
CCOC(=O)c1cnc2c(ccc3ccccc32)c1N	-0.7	-2.4	2.2	-4.3	59.6*	7.9	-39.9	-0.9
C=C(C)C(=O)Nc1cccc(C2=NOC3(C2)C[C@@H](C(N)=O)N(C(=O)/C=C/C=C/C)C3)c1 (stereo partly specified)	-1.8	51.0*	6.7	3.2	18.0*	40.8*	-205.3	19.5*
